According to the array DNA melting data of Ke et al. (doi:10.1101/2024.01.08.574731):

Key:
[1] = melting temperature; fluorescence melt of hairpins on a sequencing array, two-state fit, raised by 9.35 °C to match UV melts; conditions: sodium 0.088 M
Method in brief: (§1)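 Cy3 fluorescence of library hairpins on a sequenced MiSeq flow cell, with annealed Cy3 and quencher oligos, was imaged in 50 mM Na-HEPES pH 8.0, 25 mM NaCl in 2.5 °C steps up to 60 °C. Signals were normalised to pre-quench Cy3 and to control variants. Melting temperature and folding enthalpy came from bootstrapped two-state fits, inverse-variance combined over four replicates. Fitted temperatures were raised by 9.35 °C to match UV melts.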

[2] = folding enthalpy; higher = less favourable; fluorescence melt of hairpins on a sequencing array, two-state fit; conditions: sodium 0.088 M
Method in brief: as §1

GCCTTCGGAAACAAAGGC (((((.(....).)))))
Tm [1]: 41.9 °C | folding enthalpy [2]: -27.5 kcal/mol

GCCTTGAAAAAGGC (((((....)))))
Tm [1]: 58.1 °C | folding enthalpy [2]: -24.4 kcal/mol

GCCTTGACGAAAGTCGGC (((..(((....))))))
Tm [1]: 50.3 °C | folding enthalpy [2]: -16 kcal/mol

GCCTTGCCGAAAGGCGGC (((..(((....))))))
Tm [1]: 67.5 °C | folding enthalpy [2]: -10.8 kcal/mol

GCCTTGCGAAAGCAGCGC ((..(((....)))..))
Tm [1]: 52.9 °C | folding enthalpy [2]: -14.6 kcal/mol

GCCTTGCGAAAGCAGGGC (((.(((....))).)))
Tm [1]: 69 °C | folding enthalpy [2]: -29.5 kcal/mol

GCCTTGCGAAAGCATAGC ((..(((....)))..))
Tm [1]: 50.8 °C | folding enthalpy [2]: -9.69 kcal/mol

GCCTTGCGAAAGCCATGC ((.(.((....)).).))
Tm [1]: 27 °C | folding enthalpy [2]: -3.66 kcal/mol

GCCTTGCGAAAGCCTGGC (((..((....))..)))
Tm [1]: 53.9 °C | folding enthalpy [2]: -18.7 kcal/mol

GCCTTGCGAAAGCGAAGC ((.(.((....)).).))
Tm [1]: 45 °C | folding enthalpy [2]: -8.01 kcal/mol

GCCTTGCGAAAGCGCGGC (((..((....))..)))
Tm [1]: 57.1 °C | folding enthalpy [2]: -18 kcal/mol

GCCTTGCGAAAGCTACGC ((.(.((....)).).))
Tm [1]: 46.3 °C | folding enthalpy [2]: -10.2 kcal/mol

GCCTTGCGAAAGCTTGGC (((..((....))..)))
Tm [1]: 60 °C | folding enthalpy [2]: -20.9 kcal/mol

GCCTTGGGAAACCAGGGC (((.(((....))).)))
Tm [1]: 52.7 °C | folding enthalpy [2]: -46.8 kcal/mol

GCCTTGGGAAACCGAGGC ((((.((....)).))))
Tm [1]: 56.6 °C | folding enthalpy [2]: -39.8 kcal/mol

GCCTTTCGAAAGAATGGC (((.(((....))).)))
Tm [1]: 53 °C | folding enthalpy [2]: -42.6 kcal/mol

GCGAAAACTCGC ((((....))))
Tm [1]: 41.7 °C | folding enthalpy [2]: -13.1 kcal/mol

GCGAAACGTCGC ((((....))))
Tm [1]: 47.8 °C | folding enthalpy [2]: -19.5 kcal/mol

GCGAAAGGTCGC ((((....))))
Tm [1]: 41.4 °C | folding enthalpy [2]: -14.1 kcal/mol

GCGAAAGTTCGC ((((....))))
Tm [1]: 47.2 °C | folding enthalpy [2]: -19.6 kcal/mol

GCGAAATGTCGC ((((....))))
Tm [1]: 44.8 °C | folding enthalpy [2]: -18.6 kcal/mol

GCGAAATTTCGC ((((....))))
Tm [1]: 51.7 °C | folding enthalpy [2]: -42.6 kcal/mol

GCGAACACTCGC ((((....))))
Tm [1]: 45 °C | folding enthalpy [2]: -23.5 kcal/mol

GCGAACCGAAAGGTCGC (((.(((....))))))
Tm [1]: 67.5 °C | folding enthalpy [2]: -31.8 kcal/mol

GCGAACCTCGC ((((...))))
Tm [1]: 46 °C | folding enthalpy [2]: -17.7 kcal/mol

GCGAACGAAAGTTGACGC ((((((....)))..)))
Tm [1]: 44.1 °C | folding enthalpy [2]: -23 kcal/mol

GCGAACGATCGC ((((....))))
Tm [1]: 41.1 °C | folding enthalpy [2]: -21.1 kcal/mol

GCGAACGCTCGC ((((....))))
Tm [1]: 59.6 °C | folding enthalpy [2]: -12.2 kcal/mol

GCGAACGGAAACACTCGC ((((..(....)..))))
Tm [1]: 32.3 °C | folding enthalpy [2]: -21.9 kcal/mol

GCGAACGGAAACGTCCGC (((.(((....))).)))
Tm [1]: 54.6 °C | folding enthalpy [2]: -40.2 kcal/mol

GCGAACGTTCGC ((((....))))
Tm [1]: 55.8 °C | folding enthalpy [2]: -39.5 kcal/mol

GCGAACTATCGC ((((....))))
Tm [1]: 45.4 °C | folding enthalpy [2]: -20.6 kcal/mol

GCGAAGACGAAAGTCCGC (((..(((....))))))
Tm [1]: 52.4 °C | folding enthalpy [2]: -31.9 kcal/mol

GCGAAGCCGAAAGGCCGC (((..(((....))))))
Tm [1]: 58.8 °C | folding enthalpy [2]: -20.2 kcal/mol

GCGAAGCGAAAGCACCGC (((..((....))..)))
Tm [1]: 43.8 °C | folding enthalpy [2]: -9.92 kcal/mol

GCGAAGCGAAAGCATGGC ((.(.((....)).).))
Tm [1]: 40 °C | folding enthalpy [2]: -5.07 kcal/mol

GCGAAGCGAAAGCATTGC ((.(.((....)).).))
Tm [1]: 39.1 °C | folding enthalpy [2]: -7.27 kcal/mol

GCGAAGCGAAAGCCTCGC ((((.((....)).))))
Tm [1]: 57.8 °C | folding enthalpy [2]: -18.5 kcal/mol

GCGAAGCGAAAGCCTGGC ((.(.((....)).).))
Tm [1]: 34.1 °C | folding enthalpy [2]: -5.56 kcal/mol

GCGAAGCGAAAGCTTTGC ((.((((....)))).))
Tm [1]: 62.6 °C | folding enthalpy [2]: -22.4 kcal/mol

GCGAAGGCGAAAGCCCGC (((..(((....))))))
Tm [1]: 59.5 °C | folding enthalpy [2]: -18.2 kcal/mol

GCGAAGTATCGC ((((....))))
Tm [1]: 46.2 °C | folding enthalpy [2]: -14.3 kcal/mol

GCGAAGTGTCGC ((((....))))
Tm [1]: 49.6 °C | folding enthalpy [2]: -13.9 kcal/mol

GCGAATATTCGC ((((....))))
Tm [1]: 50.7 °C | folding enthalpy [2]: -33.5 kcal/mol

GCGAATCGAAAGATACGC (((.(((....))).)))
Tm [1]: 55.5 °C | folding enthalpy [2]: -44.5 kcal/mol

GCGAATCGAAAGATCGC (((.(((....))))))
Tm [1]: 57.3 °C | folding enthalpy [2]: -31.2 kcal/mol

GCGAATGCGAAAGCACGC (((..(((....))))))
Tm [1]: 52.3 °C | folding enthalpy [2]: -18.9 kcal/mol

GCGAATGGAAACATCCGC (((.(((....))).)))
Tm [1]: 45.4 °C | folding enthalpy [2]: -23.1 kcal/mol

GCGAATGGAAACATTCAC (.(((((....))))).)
Tm [1]: 38.1 °C | folding enthalpy [2]: -18.6 kcal/mol
